From PubChem BioAssay AID821 (SRMLSC, 2007)
Calls of active or inactive are those of the source.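 Rule for the calls: active = compounds whose fitted half-maximal concentration for reducing fibroblast viability is 100 µM or lower; inactive = the rest.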

Test: LL 47 lung fibroblast growth inhibition, concentration-response, selectivity test for endothelial growth inhibitor program, cellular, luminescent ATP readout (AID 821);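 note: 100% = median of untreated cell-only wells and 0% = no luminescence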
Settings: LL 47 lung fibroblast viability, ATP luminescence; at 20 µM (top of the series)
Summary of the method: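 Test system: human lung fibroblasts, LL 47 line / Amount: 1,150 cells/well / Schedule: 72 h compound treatment at 37 °C after overnight attachment / Technique: CellTiter-Glo luminescence readout of viable cells / Measure: percent viability relative to untreated wells, EC50 via 4-parameter fit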

Row | Compound | viability
1 | COC(=O)c1cc(NC(=O)c2c(Cl)nc3sccn23)cc(C(=O)OC)c1 | 91.8% (inactive)
2 | CCCOC(=O)c1ccc(Oc2c(-c3ccc(OC)cc3O)n[nH]c2C)cc1 | 97.5% (inactive)
3 | COC(=O)c1sccc1NC(=O)c1ccc2c(c1)OCO2 | 103% (inactive)
4 | CCOC(=O)N1CCN(c2ncnc3c2oc2nc(C(C)C)c4c(c23)CCC4)CC1 | 108% (inactive)
5 | O=C1CSC(c2ccccn2)N1Cc1cn2ccccc2n1 (stereo not given) | 99.9% (inactive)
6 | COc1ccc(CNC(=O)c2cc3c(C)nc4ccccc4c3o2)c(OC)c1 | 88.7% (inactive)
7 | Cc1cccc(Nc2nc(NCc3ccco3)nc(N3CCOCC3)n2)c1 | 80.4% (inactive)
8 | CCOC(=O)c1ccc(NC(=O)CCc2nc(-c3cccc(C)c3)no2)cc1 | 107% (inactive)
9 | Cc1nn(-c2ccc(F)cc2)c(C)c1NS(=O)(=O)c1ccc(Cl)cc1 | 90.7% (inactive)
10 | c1ccc(CC2CCN(C3=Nc4cccc5cccc3c45)CC2)cc1 | 80.8% (inactive)
11 | Brc1ccc(-c2csc(NNC3=NCCCCC3)n2)cc1 | 90.2% (inactive)
12 | Cc1cc(/C=N/n2cnnc2)c(C)n1-c1ccc(OCc2ccc(Cl)cc2Cl)cc1 | 86.5% (inactive)
13 | CCCN(CCO)Cc1cccc(Br)c1 | 97.9% (inactive)
14 | COC(=O)c1ccc(NC(=O)Nc2ccc(F)c(Cl)c2)cc1 | 106% (inactive)
15 | CNC(=O)c1ccc(-c2sc3nc(N4CCOCC4)c4c(c3c2N)CCCC4)o1 | 90.4% (inactive)
16 | Cc1cccc2c1N(CCCOc1ccc(C(C)(C)C)cc1)C(=O)C2=O | 92.2% (inactive)
17 | CCC(C)NC(=O)c1c(N)n(/N=C/c2cccnc2)c2nc3ccccc3nc12 (stereo not given) | 104% (inactive)
18 | N=c1nc(N)nc2n1NC(c1ccc(F)cc1)=CS2 | 104% (inactive)
19 | Cc1cc(NC(=O)CSc2nc(C(C)C)nc3sc4c(c23)CCCC4)no1 | 93.6% (inactive)
20 | COc1ccc(OC)c(C(=O)CSc2nnc(-c3ccc(OC)c(OC)c3)o2)c1 | 88.4% (inactive)
21 | CCOC(=O)c1sc(NC(=O)CSc2nnnn2-c2ccc(C)cc2C)nc1C | 81.2% (inactive)
22 | Cc1nc2c(C(=O)NCCC(C)C)c[nH]n2c(=O)c1Cc1ccccc1F | 99.7% (inactive)
23 | CCc1cc(-c2n[nH]c(C)c2Oc2ccc(C(C)C)cc2)c(O)cc1O | 85.5% (inactive)
24 | CCCC1(CCC)NC(=O)N(CC(=O)Nc2ccccc2OC)C1=O | 92.2% (inactive)

Row | Compound | viability
25 | COc1ccc2cc3cc(C(=O)NCCc4ccc(OC)c(OC)c4)oc3nc2c1 | 109% (inactive)
26 | COc1ccccc1OCC(=O)Nc1cccc(-c2nc3ccccc3o2)c1 | 99% (inactive)
27 | Cc1cccc(NC(=O)c2cc(NC(=O)c3ccco3)ccc2N2CCCCC2)c1 | 82.5% (inactive)
28 | COc1ccc(Cl)cc1C(=O)n1nc(C)cc1C | 101% (inactive)
29 | CCCC(=O)Nc1cccc(-c2nc3cc(C)c(C)cc3o2)c1 | 104% (inactive)
30 | Oc1ccc2oc3c(c2c1/C=N/n1cnnc1)CCCC3 | 99.5% (inactive)
31 | COC(=O)C1=C(O)/C(=C\c2ccc(CNC(=O)C(=O)Nc3ccc(C)c(C)c3)o2)N=C1C | 101% (inactive)
32 | Cc1cccc(-c2nnc(NC(=O)c3ccc(Cl)cc3)o2)c1 | 87.4% (inactive)
33 | C=CCn1c(O)c(C2=c3ccccc3=NC2=O)s/c1=N/c1nccs1 | 88% (inactive)
34 | OC1(Cc2ccn[nH]2)CCCCC1 | 105% (inactive)
35 | Cc1ccsc1/C=C/C1=Cc2c(sc(NC(=O)CSc3n[nH]c(N)n3)c2C#N)C(C)(C)C1 | 112% (inactive)
36 | Cc1nc2ccccc2n1CCc1nc2c3ccccc3nc(SCC(=O)NCc3ccco3)n2n1 | 101% (inactive)
37 | CC(C)OCCCN1C(=O)c2[nH]nc(-c3ccccc3O)c2C1c1cccc(Cl)c1 (stereo not given) | 98.3% (inactive)
38 | COc1ccc(OC)c2sc(N3CCCCC3)nc12 | 96.8% (inactive)
39 | CCOC(=O)N1CCc2c(sc(NC(=O)c3ccc(S(=O)(=O)N4CCCC4)cc3)c2C#N)C1 | 81.6% (inactive)
40 | Cc1ccc2[nH]c3c(NCc4ccco4)ncnc3c2c1 | 85.1% (inactive)
41 | Cc1nc2ccccc2c2oc(C(=O)NCc3ccc4c(c3)OCO4)cc12 | 102% (inactive)
42 | Cc1cccnc1Nc1nc(-c2ccc(O)cc2O)cs1 | 94.8% (inactive)
43 | CC1CCc2sc3nc(N4CCN(CCO)CC4)n4ncnc4c3c2C1 (stereo not given) | 96.4% (inactive)
44 | Cn1c(SCC(=O)Nc2ccc(N3CCOCC3)cc2)nnc1-c1ccccc1 | 109% (inactive)
45 | COc1cc(OC)cc(C(=O)Nc2ccc(-c3nc4ccccc4o3)cc2)c1 | 107% (inactive)
46 | C/C(CC1CC2=C(CC1(C)C)C(C)(C)CCC2)=N\NC(N)=S (stereo not given) | 87.7% (inactive)
47 | O=c1oc(-c2ccccc2F)nc2c1cnn2-c1ccccc1 | 105% (inactive)
48 | Cc1occc1-c1nnc(SCC(=O)NCc2cccs2)n1-c1ccc(F)cc1 | 99.1% (inactive)

Row | Compound | viability
49 | CC1CCC(C(=O)c2c(O)c3ccccc3oc2=O)CC1 (stereo not given) | 88.2% (inactive)
50 | CC1(C)Cc2c(C#N)c(SCC(=O)c3ccccc3)nc(N3CCOCC3)c2CO1 | 90.1% (inactive)
51 | O=C(CSc1nnc(-c2cccs2)n1-c1ccccc1)Nc1ccccc1 | 90.4% (inactive)
52 | CCCCC[n+]1ccn(C2=C([O-])c3ccccc3C(=O)/C2=N\S(=O)(=O)c2ccccc2)c1 | 86.4% (inactive)
53 | O=C(Cn1cc(C(=O)c2ccccc2F)c2ccccc21)NCc1ccco1 | 104% (inactive)
54 | C=CCn1c(SCC(=O)NC(=O)NCc2ccco2)nc2sc(CC)cc2c1=O | 87.4% (inactive)
55 | CCn1c(SCC(N)=O)nnc1-c1ccc2[nH]c(C)c(C)c2c1 | 99.8% (inactive)
56 | O=c1[nH]c(=O)n(Cc2ccccc2)c2nc(-c3ccco3)cc(C(F)(F)F)c12 | 81% (inactive)
57 | CCOc1ccc(Nc2oc(-c3ccc(Cl)cc3)nc2C#N)cc1 | 106% (inactive)
58 | CCCCCCCCOC(=O)C1=C(C)Nc2nnnn2C1c1cccs1 (stereo not given) | 117% (inactive)
59 | O=C(/C=C/NNC(=O)c1ccccc1)c1ccccc1 | 93.2% (inactive)
60 | Cc1nc2c(-c3ccccc3)c(C)[nH]n2c(=O)c1Cl | 119% (inactive)
61 | CCc1ccc(-c2nc(CN3CCC(C(=O)NCc4ccc(F)cc4)CC3)c(C)o2)cc1 | 103% (inactive)
62 | CC1CC(C)(C)CC2(C1)NC(=S)N(c1ccccc1)N2 (stereo not given) | 109% (inactive)
63 | Cc1cc(N2CCCCC2)nc2ccc(NC(=O)c3ccc(Br)o3)cc12 | 94.4% (inactive)
64 | Cc1ccc2nc(NC(=O)CSc3ncnc4c3oc3ccccc34)sc2c1 | 113% (inactive)
65 | OCCN1CCN(c2nc(-c3ccccc3)c3cc(Cl)ccc3n2)CC1 | 85% (inactive)
66 | Cc1cc(C(=O)Nc2nc3ccc(S(C)(=O)=O)cc3s2)c(C)o1 | 92.9% (inactive)
67 | C=CCOC(=O)C1=C(C)NC(SCC(=O)Nc2nccs2)=C(C#N)C1c1cccs1 (stereo not given) | 91.3% (inactive)
68 | O=C1C2C3C=CC(CO)(O3)C2C(=O)N1c1ccccc1-c1ccccc1 (stereo not given) | 91.7% (inactive)
69 | CCOc1ccc(NC(=O)c2cc3n(n2)C(C(F)(F)F)CC(c2ccco2)N3)cc1 (stereo not given) | 106% (inactive)
70 | c1cc2c3c(cccc3c1)NC1(CCCCCC1)N2 | 86.2% (inactive)
71 | COc1ccc(O)c(-c2cc(-c3cccc(Br)c3)n[nH]2)c1 | 86.3% (inactive)
72 | COc1ccc(NC(=O)c2cc3n(n2)C(C(F)(F)F)CC(c2ccc(OC)cc2)N3)cc1 (stereo not given) | 96.4% (inactive)

Row | Compound | viability
73 | Clc1cnc(N/N=C/c2cccs2)c(Cl)c1 | 88.3% (inactive)
74 | CCn1c2c(c3cc(Br)ccc31)CCC/C2=N\O | 85.2% (inactive)
75 | CCOC(=O)c1cnc(-n2nc(C)cc2C)nc1NCc1ccc2c(c1)OCO2 | 96.5% (inactive)
76 | CCN(CC)c1cc(C)c2cc(NC(=O)c3ccc(Br)o3)ccc2n1 | 93% (inactive)
77 | CCCCc1oc2ccccc2c1C(=O)c1cc(I)c(OCCN(CC)CC)c(I)c1 | 88% (inactive)
78 | COc1cc2c(N3CCOCC3)cc(O)c(CC(=O)Nc3ccccc3)c2cc1OC | 95.9% (inactive)
79 | Cc1sc2nc(SCC(=O)c3cccs3)n(Cc3ccco3)c(=O)c2c1C | 87% (inactive)
80 | CC(C)(C)NC(=O)c1cnn2c1NC(c1ccc(F)cc1)CC2C(F)(F)F (stereo not given) | 99% (inactive)
81 | N=C1C(c2nc(-c3ccc(Cl)cc3)cs2)=C(O)CN1CCCN1CCOCC1 | 118% (inactive)
82 | COc1ccc(C(c2sc3ncnn3c2O)N2CC(C)OC(C)C2)cc1OC (stereo not given) | 98.1% (inactive)
83 | N#Cc1nc(-c2ccc(OCc3ccccc3)cc2)oc1NCCCn1ccnc1 | 92.9% (inactive)
84 | CCOC(=O)c1c(OCC)[nH]c2c1cc(O)c1ccccc12 | 117% (inactive)
85 | COc1ccc(OC)c(S(=O)(=O)N(C)CC(=O)N2CCN(c3ccc(F)cc3)CC2)c1 | 106% (inactive)
86 | O=C(Nc1ccc2nn(-c3ccccc3)nc2c1)c1ccc2c(c1)OCO2 | 121% (inactive)
87 | CCc1ccc(NC(=O)CCc2nc3cccnc3n2Cc2ccc(OC)cc2)cc1 | 90.2% (inactive)
88 | COc1ccc(NC(=O)c2ccccc2NC(=O)COc2ccccc2)cc1 | 93.3% (inactive)
89 | Cc1ccc2[nH]c3c(c2c1)CCC3=O | 110% (inactive)
90 | CCOc1c(Br)ccc2c1sc1nc[nH]c(=O)c12 | 102% (inactive)
91 | COc1ccc(CNC(=O)C(C#N)c2nc3ccccc3nc2N2CCN(C)CC2)cc1 (stereo not given) | 97.9% (inactive)
92 | Cc1ccc2[nH]c(=O)c(C3C(C#N)=C(N)Oc4c3ccc3cccnc43)cc2c1 (stereo not given) | 86.9% (inactive)
93 | CC(=O)Nc1ccc(S(=O)(=O)NC2=C(N3CCN(Cc4ccccc4)CC3)C(=O)c3ccccc3C2=O)cc1 | 89.8% (inactive)
94 | Cc1ccc(-n2c(SCC(=O)Nc3nccs3)nc3c(c2=O)SCC3)cc1 | 107% (inactive)
95 | CC(=O)c1c(C)[nH]c(C(=O)CSc2nnc(-c3ccccc3)n2Cc2ccc3c(c2)OCO3)c1C | 94.2% (inactive)
